Measured values: ChEMBL document CHEMBL2413000, “Control of the intracellular levels of prostaglandin E₂ through inhibition of the 15-hydroxyprostaglandin dehydrogenase for wound healing” (Bioorg Med Chem, 2013)
Activity calls are given as the source filed them. The calls are words filed in the database; no cut-off is given here.

target: T1, 15-hydroxyprostaglandin dehydrogenase [NAD(+)] (Homo sapiens, UniProt P15428); assay: Inhibition of human GST-fused 15-PGDH expressed in Escherichia coli BL21 using PGE2 as substrate assessed as formation of NADH by fluorescence spectrophotometric analysis; conditions: not given
T1 sequence (P15428 whole entry): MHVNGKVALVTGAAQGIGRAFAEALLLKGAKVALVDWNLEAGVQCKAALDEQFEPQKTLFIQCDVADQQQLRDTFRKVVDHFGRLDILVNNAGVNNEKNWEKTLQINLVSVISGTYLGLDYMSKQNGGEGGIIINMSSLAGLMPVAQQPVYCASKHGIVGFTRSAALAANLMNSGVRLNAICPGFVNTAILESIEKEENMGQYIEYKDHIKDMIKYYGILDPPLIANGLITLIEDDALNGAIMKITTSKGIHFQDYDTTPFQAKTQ
In short: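 GST-tagged 15-PGDH from pGEX-2T in E. coli BL-21 LysS, IPTG-induced 12 h at 25 °C, glutathione-Sepharose purified. Triplicates per concentration; IC50 derived.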

Row | SMILES | IC50 [nM]
1 | O=C1NC(=O)/C(=C/c2ccc(OCc3ccc4c(c3)OCO4)c(Cl)c2)S1 | 193
2 | O=C1NC(=O)/C(=C/c2ccc(Oc3cccc(/C=C/[N+](=O)[O-])c3)c(Cl)c2)S1 | 59
3 | O=C1NC(=O)/C(=C/c2ccc(Oc3cccc4c3CCCC4=O)c(Cl)c2)S1 | 71
4 | Cc1ncsc1CCOc1ccc(/C=C2\SC(=O)NC2=O)cc1Cl | 5170
5 | O=C1NC(=O)/C(=C/c2ccc(OCCc3ccc([N+](=O)[O-])o3)c(Cl)c2)S1 | 123
6 | O=C1NC(=O)/C(=C/c2ccc(OCC3CCCC3)c(Cl)c2)S1 | 11
7 | O=C1NC(=O)/C(=C/c2ccc(OCc3ccc([N+](=O)[O-])cc3)c(Cl)c2)S1 | 930
8 | O=C1NC(=O)/C(=C/c2ccc(OCCC3CCCC3)cc2Cl)S1 | 42
9 | O=C1NC(=O)/C(=C/c2ccc(OCC3CC4CCC3C4)c(Cl)c2)S1 (stereo unspecified) | 165
10 | O=C1NC(=O)/C(=C/c2ccc(OCCc3ccccn3)c(Cl)c2)S1 | 4440
11 | O=C1NC(=O)/C(=C/c2ccc(OCCOC3CCCCC3)cc2Cl)S1 | 211
12 | CCc1ccc(CCOc2ccc(/C=C3\SC(=O)NC3=O)cc2Cl)nc1 | 2080
13 | O=C1NC(=O)/C(=C/c2ccc(OCC3CCC3)c(Cl)c2)S1 | 9
14 | CC(Oc1ccc(/C=C2\SC(=O)NC2=O)cc1Cl)C1CC1 (stereo unspecified) | 132
15 | O=C1NC(=O)/C(=C/c2ccc(Oc3cccc([N+](=O)[O-])c3)c(Cl)c2)S1 | 100
16 | O=C1N=C(O)S/C1=C\c1ccc(OCCC2CCCCC2)cc1Cl | 13
17 | CC(C)OCCOc1ccc(/C=C2\SC(=O)NC2=O)c(Cl)c1 | 1050
18 | O=C1NC(=O)/C(=C/c2ccc(OCc3ccc([N+](=O)[O-])cc3)cc2Cl)S1 | 4540
19 | C=C(C)C1CCC(COc2ccc(/C=C3\SC(=O)NC3=O)cc2Cl)CC1 (stereo unspecified) | 75
20 | O=C1NC(=O)/C(=C/c2ccc(OCCCCc3ccccc3)cc2Cl)S1 | 81
21 | O=C1NC(=O)/C(=C/c2ccc(OCCOC3CCCCC3)c(Cl)c2)S1 | 20
22 | O=C1NC(=O)/C(=C/c2ccc(OC(=O)c3cccs3)c(Cl)c2)S1 | 264

target: T2, 15-hydroxyprostaglandin dehydrogenase [NAD(+)] (Homo sapiens) (UniProt P15428); assay: Inhibition of 15-PGDH in IL-1beta-stimulated human A549 cells assessed as increase in PGE2 level at 5 uM after 5 hrs by enzyme immunoassay relative to control; assay type: cell-based; conditions: in the assay text read “after 12 hrs” for “after 5 hrs”
T2 sequence (whole entry): T1 sequence (P15428 whole entry)
In short: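 A549 cells seeded at 5×10^5 per well, incubated overnight in RPMI with FBS and antibiotic at 37 °C, 5% CO₂, then treated with inhibitor at 5 μM. Medium collected (text gives 5 h in one passage, 12 h in methods). PGE₂ measured by kit enzyme immunoassay and compared with untreated control. Three independent experiments.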

Row | SMILES | inhibition
23 | O=C1N=C(O)S/C1=C\c1ccc(OCc2ccccc2)c(Cl)c1 | Active
24 | O=C1N=C(O)S/C1=C\c1ccc(OCCCc2ccccc2)c(Cl)c1 | Active
25 | O=C1N=C(O)S/C1=C\c1ccc(OCCCCc2ccccc2)c(Cl)c1 | Active

target: T2, 15-hydroxyprostaglandin dehydrogenase [NAD(+)] (Homo sapiens); assay: Inhibition of 15-PGDH in IL-1beta-stimulated human A549 cells assessed as increase in PGE2 level after 5 hrs by enzyme immunoassay; assay type: cell-based; conditions: not given
In short: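 IL-1β-stimulated A549 cells (RPMI, 10% heat-inactivated FBS, 5% CO₂, 37 °C) exposed to inhibitors at various concentrations for 5 h. PGE₂ in the collected medium quantified by enzyme immunoassay.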

Row | SMILES | inhibition
26 | O=C1N=C(O)S/C1=C\c1ccc(OCc2ccccc2)c(Cl)c1 | Dose-dependent effect
27 | O=C1N=C(O)S/C1=C\c1ccc(OCCCc2ccccc2)c(Cl)c1 | Dose-dependent effect
28 | O=C1N=C(O)S/C1=C\c1ccc(OCCCCc2ccccc2)c(Cl)c1 | Dose-dependent effect
29 | O=C1N=C(O)S/C1=C\c1ccc(OCCc2ccccc2)c(Cl)c1 | Dose-dependent effect

target: T2, 15-hydroxyprostaglandin dehydrogenase [NAD(+)] (Homo sapiens); assay: Inhibition of 15-PGDH in IL-1beta-stimulated human A549 cells assessed as increase in PGE2 level at 5 uM after 12 hrs by enzyme immunoassay relative to control; conditions: not given

Row | SMILES | fold change (FC)
30 | O=C1N=C(O)S/C1=C\c1ccc(OCCc2ccccc2)c(Cl)c1 | 5

tested on: HaCaT; assay: Wound healing activity in scratch made human HaCaT cells at 5 uM after 48 hrs by inverted microscopic analysis relative to control; assay type: functional, cell-based; conditions: not given
In short: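 HaCaT cells plated at ca. 5×10^5 per well in DMEM with 10% FBS and 10 µg/mL mitomycin, 37 °C, 5% CO₂, grown to ca. 80% confluence. Monolayer scratched with a 200 µL pipette tip, then incubated with 5 µM test agent; 1 ng TGF-β1 as positive control. Wound width imaged by inverted microscope at wounding and after 48 h, compared with untreated control.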

Row | SMILES | Activity
31 | O=C1N=C(O)S/C1=C\c1ccc(OCCc2ccccc2)c(Cl)c1 | Active
